In one data set the test system is Bacillus cereus. Nature of the data set: Antibacterial activity against Bacillus cereus ATCC 11778 after 24 hrs by broth microdilution method. In kind it is functional. The conditions noted are these: ATCC 11778, 24 h. Put shortly: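 MIC by CLSI broth microdilution in cation-adjusted Mueller–Hinton broth, tubes. Compounds in H2O or DMF, diluted in PBS to 1000 μg/mL stocks, then serial 2-fold dilutions (final DMF 2.5%). Inoculum ~5×10^5 CFU/mL from TSA plates grown 35 °C 20 h. Incubation 35 °C 24 h; MIC = no visible growth vs control. Biological replicates.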
(In broth dilution the organism is exposed to a series of concentrations in liquid medium.)

In data set [1] the test system is Staphylococcus aureus. As to the kind of experiment: Antibacterial activity against methicillin-sensitive Staphylococcus aureus DM4299 after 24 hrs by broth microdilution method. It counts as functional. The conditions noted are these: DM4299, 24 h. Put shortly:
(§1)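 Broth microdilution per CLSI in cation-adjusted Mueller−Hinton broth, in tubes. Compounds dissolved in H2O or DMF, then diluted in PBS to 1000 μg/mL stocks. Serial 2-fold dilutions were made, with final DMF 2.5%. Organisms were grown on TSA at 35 °C for 20 h and adjusted to ~5× 10^5 CFU/mL. Tubes were incubated at 35 °C for 24 h. MIC was the lowest concentration with no visible growth versus control. Biological replicates.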

The test system of data set [2] is Staphylococcus aureus. As to the kind of experiment: Antibacterial activity against methicillin-resistant Staphylococcus aureus BAA-38 after 24 hrs by broth microdilution method. It counts as functional. As to conditions: BAA-38, 24 h. Put shortly: as §1
For data set [3], the system named is Staphylococcus aureus. Nature of the data set: Antibacterial activity against methicillin-resistant Staphylococcus aureus ATCC 700699 infected in C57BL6 mouse corneas assessed as log reduction in bacterial burden at 0.5 % dosed at 1 day post infection administered 5 times daily for 3 days. It counts as functional. Put shortly:
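C57BL6 mice, 6−8 weeks old, 20−30 g, anesthetized with ketamine/xylazine; four per group. Three 1 mm scratches were made on the right cornea and 10 μL of a 6 × 10^8 CFU/mL MRSA ATCC 700699 suspension was applied. From day 1 post infection, agents in PBS (12 mM, pH 7.2) were given topically 5 times daily for 3 days; PBS alone as control. Corneas were homogenized in 0.9% NaCl with 0.25% BSA and plated on TSA for 48 h at 35 °C.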

Data set [4] concerns Staphylococcus aureus. Nature of the data set: Antibacterial activity against Staphylococcus aureus ATCC 29213 infected in C57BL6 mouse keratitis model assessed as log reduction in bacterial burden at 0.5 % administered 4 times daily at 2 hrs interval for 1 day. It counts as functional. The essentials:
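C57BL6 mice, 6–8 weeks, 20–30 g, four per group, anesthetized with ketamine/xylazine. Right cornea scratched (three 1 mm cuts), 10 μL of 6×10^8 CFU/mL S. aureus ATCC 29213 in PBS applied topically. From day 1, 0.5% drug in PBS (12 mM, pH 7.2) given 4 times at 2 h intervals. Corneas homogenized in 0.9% NaCl/0.25% BSA, diluted, plated in duplicate on TSA, 48 h at 35 °C.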

Data set [5] in a line: Cytotoxicity against human Corneal fibroblasts assessed cell viability at 30 uM after 24 hrs by Cell Titer-Glo luminescent assay. It counts as cell-based, Corneal fibroblast. As to conditions: read-out: Activity. The essentials:
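ATP luminescence viability in human corneal fibroblasts, ~10000 cells per well, duplicate wells. After 24 h exposure the plate is equilibrated 0.5 h at 22 °C before Cell Titer-Glo addition and luminescence read. 1% Triton X-100 serves as positive control, medium-treated cells as negative control. Biological replicates.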
(ATP-based viability assays read luminescence as a measure of living cells.)

Data set [6] in a line: Cytotoxicity in human Corneal fibroblasts assessed as LDH release at 30 uM after 24 hrs. In kind it is cell-based. As to conditions: corneal fibroblast. The essentials:
(§2)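 Human corneal fibroblasts are exposed to test samples for 24 h, and cytotoxicity is read as LDH leakage into the medium. Biological replicates.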
In general terms: LDH in the medium is a marker of cell lysis.

Data set [7] is described as follows: Cytotoxicity in human Corneal fibroblasts assessed as LDH release at 50 uM after 24 hrs. In kind it is cell-based. The conditions noted are these: corneal fibroblast. The essentials: as §2

Converted amounts (≈) assume the structure as drawn. The source made the active and inactive calls. No cut-off for these calls is given here.

For orientation: MIC means the lowest concentration that inhibits growth of the organism. In the case of `COC(=O)[C@H](CCCNC(=N)N)NC(=O)COc1cc(O)c2c(=O)c(OCC(=O)N[C@@H](CCCNC(=N)N)C(=O)OC)c(-c3ccc(OC)cc3)oc2c1CC=C(C)C`, the MIC against Bacillus cereus stood at 3.8 µM (≈ 3.13 µg/mL); against Staphylococcus aureus [1] it was 3.13 µg/mL (≈ 3.79 µM); in the data set with Staphylococcus aureus [2], 3.13 µg/mL (≈ 3.79 µM). Also, the values for the Activity (with Staphylococcus aureus [3]; in data set [6]; in data set [7]) were 2.95 deltalog10CFU/ml, -2.3% and 0.05%, respectively. Moreover, in the data set with Staphylococcus aureus [4], the outcome was Active. Moreover, in data set [5], the viability at 24 h, 30 µM was found to be 98.2%.

The values above are taken from ChEMBL document CHEMBL4011638, “Semisynthetic Flavone-Derived Antimicrobials with Therapeutic Potential against Methicillin-Resistant Staphylococcus aureus (MRSA)” (J Med Chem, 2017).
